Compounds with a hit are over-represented: about 2.5% of the library has one in this group of screens.
TRPC4 potent = positive allosteric modulators of TRPC4, primary screen, cell-based, mouse TRPC4beta, HEK293 mu-opioid, Fluo-4 calcium; Short transient receptor potential channel 4 (Mus musculus), Q9QUQ5; DAMGO EC20, Fluo-4 Ca2+ flux; stronger effect = higher value; B-score at 10 µM; actives 0.42% (n = 310,000); AID 2227, 2009;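 active = B-score of calcium response area above 5 SD of library B-scores, with initial fluorescence ratio within 5 SD of library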;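 note: B-score of integrated fluorescence ratio over time as area under calcium response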
TRPC4 agonist = activators of mouse TRPC4 channel, primary screen, Fluo4 calcium, HEK293 TRPC4beta/mu-opioid cells | Short transient receptor potential channel 4 (Mus musculus), Q9QUQ5 | Fluo4 calcium fluorescence; stronger effect = higher value | B-score at 10 µM | actives 0.49% (n = 310,000);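 active = B-score above 5 SD of library B-scores, and initial fluorescence ratio not above library mean plus 5 SD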;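 note: positive B-score marks a calcium rise read as TRPC4 activation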
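Material: TRPC4beta and mu-opioid receptor HEK293 stable cells | Incubation: 45 min room-temperature Fluo4 loading, 110 s read | Detection: Kinetic Fluo4 calcium fluorescence | Measure: Integrated baseline-normalised fluorescence ratio, converted to per-well B score | Benchmarks: Low control buffer alone, high control maximal DAMGO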
TRPC6 inhibitor = mouse TRPC6 channel inhibitors, primary screen, cell-based, HEK293, membrane potential dye | Short transient receptor potential channel 6 (Mus musculus), Q61143 | ACh-evoked depolarization; stronger effect = lower value | B-score at 10 µM | actives 1.1% (n = 310,000) | AID 2553, 2010;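 active = B-score under library mean minus 3 SD, initial fluorescence not abnormally high, positive integrated signal ratio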;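 note: B-score derived from integrated fluorescence ratio over the kinetic read; more negative B-score means stronger inhibition of depolarization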
TRPC4 block = inhibitors of mouse TRPC4 channel, primary screen, Fluo4 calcium, HEK293 TRPC4beta/mu-opioid cells; Short transient receptor potential channel 4 (Mus musculus), Q9QUQ5; DAMGO-evoked Fluo4 calcium flux; stronger effect = lower value; B-score at 10 µM; actives 0.39% (n = 300,000);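 active = B-score over 3 SD under the library average, no early fluorescence shift, positive overall ratio signal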
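Assay system: TRPC4beta/mu-opioid receptor HEK293 cell line; compound dosing: single concentration per test compound; detection: Fluo4 Ca2+ flux fluorescence; evaluation: per-well B score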
TRPC6 act = mouse TRPC6 channel activators, primary screen, cell-based, HEK293, membrane potential dye; Short transient receptor potential channel 6 (Mus musculus), Q61143; HEK293-TRPC6 membrane potential dye fluorescence; stronger effect = higher value; B-score at 10 µM; actives 0.13% (n = 310,000); AID 2550, 2010;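 active = B-score of the integrated fluorescence ratio above library mean plus 3 SD, and starting fluorescence ratio within library mean plus 5 SD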;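 note: higher score means more depolarization so channel activation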
DSG3 Ab inh = inhibitors of pemphigus antibody binding to DSG3, primary screen, biochemical, bead-based, flow cytometry, scFv-GFP. Desmoglein-3 (Homo sapiens), P32926. DSG3-coupled beads, scFv-anti-DSG3-GFP binding; stronger effect = lower value. binding (percent of control), % at 10 µM. actives 0.48% (n = 310,000). AID 588358, 2011;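 active = binding more than 3 SD below its plate's average and above zero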;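 note: hits lower antibody fragment binding to DSG3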
TRPC4 sel inh 2 = second check of whether TRPC6 inhibitors also affect mouse TRPC4; shares compounds with TRPC6 inhibitor; HEK293 TRPC4/MOR, membrane potential dye fluorescence; channel activated by saturating DAMGO dose; inhibition, % at 10 µM; actives 42% (n = 920);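 active = compounds whose fluorescence signal differed from control wells by over 3 SD, either direction, in both duplicate plates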
TRPC4 spec = mouse TRPC4 modulation by TRPC6 hits, confirmation, selectivity assay for TRPC6 inhibitor project, cell-based, HEK293 TRPC4/mu-opioid, membrane potential dye; shares compounds with TRPC6 inhibitor; membrane potential fluorescence; activity change, negative = inhibition, % at 10 µM; actives 61% (n = 920); AID 2777, 2010;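 active = rise or fall in signal beyond 3 SD of buffer-only wells in both replicate plates, either sign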;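 note: integrated kinetic ratio of fluorescence range over baseline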
HEK293 MPD ctr 2-1 = nonspecific membrane potential effects, parental HEK293, confirmation, counter-screen for TRPC6 inhibitor project, cell-based, second counter screen. parental HEK293 membrane potential dye fluorescence; maximal acetylcholine challenge after compound addition. AID 2779, 2010. shares compounds with TRPC6 inhibitor. signal change vs control, % at 10 µM. actives 31% (n = 920);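 active = membrane potential signal moving either way by over 3 SD of the maximum-effect control, in both duplicate plates, meaning non-specific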
HEK293 MPD ctr-1 = membrane potential modulation in parental HEK293, confirmation, counter-screen for TRPC6 inhibitor project, cell-based; membrane potential signal change, % at 10 µM; actives 60% (n = 920); parental HEK293 membrane potential dye fluorescence; shares compounds with TRPC6 inhibitor;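 active = membrane potential signal shifting up or down by more than 3 SD of buffer-only wells, on both duplicate plates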
HEK293 MPD ctr-2 = parental HEK293 membrane potential modulation, confirmation, counter-screen for TRPC6 modulator project, cell-based. membrane potential dye fluorescence. membrane potential signal change, % at 10 µM. shares compounds with TRPC6 inhibitor. AID 488924, 2010. actives 51% (n = 2,400);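 active = membrane potential signal moves up or down beyond 5 SD from buffer-only wells, on both duplicate plates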
HEK293 MPD ctr 2-2 = second counter-screen for TRPC6 modulators: effect in parental HEK293 cells; shares compounds with TRPC6 inhibitor; membrane potential dye fluorescence; after compound, maximal acetylcholine stimulation; inhibition, % at 10 µM; actives 14% (n = 2,400);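 active = membrane potential signal drops by more than 5 SD from the mean control signal, in both duplicate plates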;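 note: plate controls were acetylcholine ECmax control wells for no effect and buffer only wells for full effect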
TRPC4/MOR mod = TRPC4 modulation by TRPC6 hit compounds, confirmation, selectivity assay for TRPC6 modulator project, cell-based, HEK293 TRPC4/mu-opioid, membrane potential dye, mouse; shares compounds with TRPC6 inhibitor; membrane potential fluorescence; percent change from control (negative = decrease, positive = increase), % at 10 µM; actives 69% (n = 2,400);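 active = membrane potential signal moved up or down beyond 5 SD of buffer control wells, in both duplicate plates, actives on both sides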;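 note: plate controls were assay buffer wells for no effect and DAMGO maximal-effect wells for full effect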
TRPC4 ctr inh 2 = second check of whether TRPC6 modulators also affect mouse TRPC4; shares compounds with TRPC6 inhibitor; inhibition, % at 10 µM; actives 55% (n = 2,400); HEK293 TRPC4/mu-opioid, membrane potential dye fluorescence; stimulated with maximal-effect DAMGO; AID 488928;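 active = drop in membrane potential signal beyond 5 SD of the control wells in both duplicate plates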;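 note: TRPC4 counter screen for TRPC6 hits run under conditions tuned for TRPC6 not TRPC4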
TRPC6 inh conf = mouse TRPC6 channel inhibitors, confirmation, HEK293 cells, membrane potential dye, duplicate; actives 43% (n = 3,300); AID 488960, 2010; inhibition, % at 10 µM; ACh-evoked depolarization; shares compounds with TRPC6 inhibitor;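 active = fluorescence ratio falls more than 5 SD below the full-stimulation control mean, in both duplicate runs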;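 note: integrated fluorescence ratio of peak minus minimum over baseline after agonist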
TRPC6 act confirm = mouse TRPC6 channel activators, confirmation, HEK293 cells, membrane potential dye, duplicate. HEK293-TRPC6 membrane potential dye fluorescence, FDSS. shares compounds with TRPC6 inhibitor. activation, % at 10 µM. actives 11% (n = 2,800);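 active = ratio signal rise beyond 5 SD above unstimulated control wells' mean, seen in both duplicate runs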;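 note: plate controls were buffer EC0 wells for no effect and acetylcholine ECmax response for full effect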
* marks the source's active call; other numbers are inactive results; i = inactive; ? = inconclusive; nt = no result given.

SMILES	TRPC4 potent	TRPC4 agonist	TRPC6 inhibitor	TRPC4 block	TRPC6 act	DSG3 Ab inh	HEK293 MPD ctr-2	HEK293 MPD ctr 2-2	TRPC4/MOR mod	TRPC4 ctr inh 2	TRPC6 inh conf	TRPC6 act confirm	others
COc1ccccc1Nc1nc(N)nc(CN2CCC(C)CC2)n1	i	i	i	i	i	121.0	nt	nt	nt	nt	nt	nt
CN(CC(=O)Nc1ccc(F)cc1)C(=O)COC(=O)c1cccc(N(C)C)c1	nt	nt	nt	nt	nt	108.0	nt	nt	nt	nt	nt	nt
O=C(NCc1ccccn1)C1CC(c2ccccc2O)=NO1 (configuration not stated)	i	i	-5.36*	i	i	80.0	i	i	i	i	i	i
COc1ccccc1Nc1nc(N)nc(CSC(=S)N2CCC(C)CC2)n1	i	i	-5.5*	i	i	101.1	i	i	i	i	77.5%*	nt
CCOCCCn1c(=NC(=O)c2cccs2)c(C#N)cc2c(=O)n3cccc(C)c3nc21	i	i	i	i	i	103.6	nt	nt	nt	nt	nt	nt
Cc1cccc(C)c1NC(=O)CNC(=O)CCC(=O)c1cccs1	i	i	i	i	i	97.5	nt	nt	nt	nt	nt	nt
COc1cc2nc(Nc3cccc(F)c3)nc(N)c2cc1OC	i	i	-6.47*	i	i	?	i	i	i	47.0%*	52.0%*	i
